Assay [1] deals with Trypanosoma brucei. Briefly: Trypanocidal activity against Trypanosoma brucei bloodstream form assessed as induction of autophagy at 3 mM after 24 hrs by transmission electron microscopy. It is filed as functional, organism-based. The method in brief:
(§1)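 Parasites exposed 24 h to 3 mM DHA. 10⁸ cells fixed 1 h at 4°C in 2% glutaraldehyde in 0.2 M sodium cacodylate with 0.12 M sucrose, held overnight in buffer, postfixed in 1.5% osmium tetroxide and stained with 0.5% uranyl acetate. Dehydrated in ethanol, cleared in propylene oxide, embedded in Agar 100. Sections stained with 5% uranyl acetate and 0.4% lead citrate for TEM. Rapamycin (5 μM) served as the autophagy positive control.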

Assay [2] relates to Trypanosoma brucei. Briefly: Effect on morphological changes in Trypanosoma brucei bloodstream form assessed as increase in cell size after 24 hrs using DAPI staining by phase-contrast microscopy. It counts as functional, organism-based.
For assay [3], the system named is Trypanosoma brucei. Briefly: Effect on cell cycle of Trypanosoma brucei bloodstream form assessed as increase in cells with two nuclei and two kinetoplasts at 1 to 3 mM using DAPI staining by phase-contrast microscopy. It is filed as functional, organism-based. The gist of the method:
(§2)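 Bloodstream forms (MITat 1.2, EATRO 427) grown 24 h with or without DHA. Aliquots washed twice in PBS, resuspended, placed on slides and fixed with methanol. Stained 5 min with DAPI (0.1 μg/ml final), then washed. Phase-contrast and fluorescence images scored for nucleus/kinetoplast numbers (1N1K, 1N2K, 2N2K, 2N1K, abnormal). n = 4, Student's t test, SD.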

The subject of assay [4] is Trypanosoma brucei. Briefly: Effect on cell cycle of Trypanosoma brucei bloodstream form assessed as induction of necrosis at 1 mM after 24 hrs using propidium iodide staining by FACS analysis. It is filed as functional. The gist of the method: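 Bloodstream forms exposed 24 h at 37°C, 5% CO₂. Cells at 2 × 10⁶/ml incubated 10 min with propidium iodide (5 μg/ml), and uptake read by flow cytometry as a measure of membrane integrity. Digitonin (6 μM) served as the necrosis positive control.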

Assay [5] concerns Trypanosoma brucei. Briefly: Effect on morphological changes in Trypanosoma brucei bloodstream form assessed as presence of glycosomes at 3 mM after 24 hrs by transmission electron microscopy. It counts as functional, organism-based. The method in brief: as §1
For assay [6], the system named is Trypanosoma brucei. The assay can be described thus: Induction of apoptosis-like programmed cell death in Trypanosoma brucei bloodstream form assessed as increase in intracellular reactive oxygen species production at 5 uM after 24 hrs by FACS analysis. It is filed as functional.
In assay [7] the test system is Trypanosoma brucei. The assay can be described thus: Trypanocidal activity against Trypanosoma brucei bloodstream form at 5 mM up to 24 hrs by spectrophotometry. It counts as functional. The method in brief: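 Proliferation measured in complete medium (33 mM glucose, 15% serum) with a range of DHA concentrations. Cell density followed over 24 h. Triplicate, SD.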

Assay [8] has as its system Trypanosoma brucei. Briefly: Effect on morphological changes in Trypanosoma brucei bloodstream form assessed as presence of kinetoplast after 24 hrs using DAPI staining by phase-contrast microscopy. It is filed as functional, organism-based. The method in brief:
as §2

Assay [9] has as its system Trypanosoma brucei. The assay can be described thus: Effect on cell cycle of Trypanosoma brucei bloodstream form assessed as increase in cells with two nuclei and one kinetoplast at 1 to 3 mM using DAPI staining by phase-contrast microscopy. It is filed as functional, organism-based. The method in brief:
as §2

The subject of assay [10] is Trypanosoma brucei. Briefly: Induction of apoptosis-like programmed cell death in Trypanosoma brucei bloodstream form assessed as increase in intracellular reactive oxygen species production at 4 mM after 24 hrs by FACS analysis. It counts as functional. The method in brief: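 Bloodstream-form T. brucei MITat 1.2 (VSG 221, strain EATRO 427) were grown axenically at 37°C, 5% CO₂ and exposed to DHA for 24 h. Control and treated cells were then loaded with 10 μM dichlorofluorescein diacetate for 1 h at 37°C. Intracellular fluorescence intensity was read by flow cytometry.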

Assay [11] concerns Trypanosoma brucei. The assay can be described thus: Effect on morphological changes in Trypanosoma brucei bloodstream form assessed as change in cell nucleus at 3 mM after 24 hrs by transmission electron microscopy. It is filed as functional, organism-based. The method in brief: as §1
The subject of assay [12] is Trypanosoma brucei. The assay can be described thus: Effect on morphological changes in Trypanosoma brucei bloodstream form assessed as dilation of mitochondrial membrane at 3 mM after 24 hrs by transmission electron microscopy. It counts as functional, organism-based. The method in brief:
as §1

Assay [13] deals with Trypanosoma brucei. Briefly: Trypanocidal activity against Trypanosoma brucei bloodstream form assessed as phosphatase activity. It is filed as functional, organism-based. The method in brief:
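Parasites in exponential growth diluted to 2 × 10⁵ cells/ml and cultured 24 h with 1–4 mM DHA. Lysis buffer with p-nitrophenyl phosphate (in 1 M sodium acetate pH 5.5, 1% Triton X-100) added. Read at 405 nm after 6 h at 37°C. IC₅₀ derived from phosphatase activity (Bodley method).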

Structures are written as SMILES. Activity calls are given as the source filed them. The rule behind the calls is not given here.

`O=C(CO)CO` [DIHYDROXYACETONE]: the outcome in the assay on Trypanosoma brucei [1], in the assay with Trypanosoma brucei [3], with Trypanosoma brucei [5], with Trypanosoma brucei [9] and with Trypanosoma brucei [12] was Active. For the same molecule, the Activity result in the assay with Trypanosoma brucei [2] is “Dose-dependent effect”; in the assay on Trypanosoma brucei [4] it was 4%; in the assay with Trypanosoma brucei [6], 33.6%; with Trypanosoma brucei [7], 100%; with Trypanosoma brucei [8], “Dose-dependent effect”; in the assay with Trypanosoma brucei [10] it was 23.2%. Moreover, the outcome in the assay on Trypanosoma brucei [11] was inactive. Moreover, the concentration for half-maximal inhibition (IC50) in the assay on Trypanosoma brucei [13] amounted to 1030 µM.

The values are drawn from ChEMBL document CHEMBL1137629, “Antiproliferative effect of dihydroxyacetone on Trypanosoma brucei bloodstream forms: cell cycle progression, subcellular alterations, and cell death” (Antimicrob Agents Chemother, 2007).
